From PubChem
The list is not random: actives were taken first. Their share in the collection is about 2%.
NR2E3 ag-1 – NR2E3 agonists in two-hybrid cells, primary screen, cell-based, luminescence, CHO-S, Gal4-NCOR/VP16-NR2E3. Photoreceptor-specific nuclear receptor (Homo sapiens), Q9Y5X4. luciferase. inhibition of corepressor binding, % at 3.98 µM. 360,000 compounds, 0.35% hits. AID 602229, 2012;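 active = inhibition above the mean of all tested compounds plus 3 SD, cut at about 70% in these data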;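 note: higher means lower luciferase signal from less NR2E3 corepressor binding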
Target sequence (Q9Y5X4 whole entry, looked up, the tested form may be a part): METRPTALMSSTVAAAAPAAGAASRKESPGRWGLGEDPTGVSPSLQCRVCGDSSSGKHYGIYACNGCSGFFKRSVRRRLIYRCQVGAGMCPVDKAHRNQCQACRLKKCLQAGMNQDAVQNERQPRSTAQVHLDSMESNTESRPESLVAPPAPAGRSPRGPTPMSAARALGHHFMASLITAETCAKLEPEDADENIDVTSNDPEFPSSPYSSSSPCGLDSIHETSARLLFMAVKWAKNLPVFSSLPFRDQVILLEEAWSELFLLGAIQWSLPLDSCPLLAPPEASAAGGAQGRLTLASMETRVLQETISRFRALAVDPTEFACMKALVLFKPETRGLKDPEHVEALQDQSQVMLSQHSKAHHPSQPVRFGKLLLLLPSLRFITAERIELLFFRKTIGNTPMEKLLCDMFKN
NR2E3 ag-2 – inhibitors of NR2E3-RetCOR corepressor binding, primary screen, NR2E3 agonist project, biochemical, TR-FRET, GST-NR2E3, biotin-RetCOR. Photoreceptor-specific nuclear receptor (Homo sapiens), Q9Y5X4. 1536-well. inhibition of corepressor binding, % at 4.78 µM. 320,000 compounds, 0.12% hits;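 active = percent inhibition above the cutoff of mean plus 3 SD of all tested compounds, set per screening campaign, cut at about 20% in these data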
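System: GST-tagged NR2E3 plus biotinylated RetCOR corepressor; Amount: 1.35 nM GST-tagged NR2E3 final; Dosing: single nominal compound dose of 4.8 µM; Schedule: 5 h incubation at 4 °C; Technique: TR-FRET with europium anti-GST and streptavidin-D2, 340 nm excitation; Controls: biotin wells as high control, 0.6% DMSO wells as low control.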
Rev-erbA mod – modulators of Rev-erb alpha DNA binding, primary screen, biochemical, FITC-DNA, fluorescence polarization, uHTS | Nuclear receptor subfamily 1 group D member 1 (Homo sapiens), P20393 | Rev-erbα–FITC-DNA binding, 90 min | activity, % at 10 µM | 370,000 compounds, 0.79% hits | AID 1259318, 2017;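 active = activity above about 14%, limit read from the data; passing the limit was not always enough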
PG9 binder – binders of HIV-1 gp120 antibody PG9, primary screen, biochemical, TR-FRET; 360,000 compounds, 0.43% hits; inhibition, % at 6.7 µM; AID 624416, 2012; TR-FRET gp120-PG9 antibody binding; HIV-1 gp120 / PG9 antibody interaction; in the data active = inhibition above about 8.5%
Neddyl block – inhibitors of cullin neddylation, primary screen, biochemical, TR-FRET, uHTS, NAE and Ubc12; calls only at 25 µM; 360,000 compounds, 0.58% hits; AID 651699, 2012; in the data active = inhibition above about 36%
NR1D1 mod conf – modulators of Rev-erb alpha DNA binding, confirmation, biochemical, FITC-DNA, fluorescence polarization, single point; AID 1259319, 2017; 90 min; shares compounds with Rev-erbA mod; 3,000 compounds, 61% hits; activation, % at 25 µM;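 active = activation at or above a set limit, or at least 3 SD above the negative control mean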
RORg counter – modulation of RORgamma DNA binding, dose response, counter-screen for Rev-erb alpha modulator project, biochemical, fluorescence polarization, FITC-DNA. shares compounds with Rev-erbA mod. 910 compounds, 8% hits. purified RORgamma protein-FITC-DNA binding. IC50, µM;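 active = Compounds whose fitted half-maximal concentration for disrupting protein-DNA binding is below 10 micromolar; the record names Rev-erb in its text, so the target is in doubt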
A number is an active result.

Screening Clc1ccc(-c2nc3ccc(Br)cn3c2Cc2ccccc2)cc1 returned NR2E3 ag-1 inactive, Rev-erbA mod 23, PG9 binder inactive, Neddyl block inactive and NR1D1 mod conf 20.
For O=C(CSc1nnc(-c2ccccc2O)o1)Oc1ccc(OCc2ccccc2)cc1 the results were NR2E3 ag-1 inactive, NR2E3 ag-2 inactive, Rev-erbA mod 36, PG9 binder inactive, Neddyl block inactive and NR1D1 mod conf inactive.
`COc1ccc(CC(=O)Nc2ccc(-c3cn4ccc(C)cc4n3)cc2)cc1` gave NR2E3 ag-1 inactive, NR2E3 ag-2 inactive, Rev-erbA mod 16, PG9 binder inactive, Neddyl block inactive and NR1D1 mod conf inactive.
Screening COC(=O)c1ccc(Cn2ccc3ccc(-c4ccc5ccn(C(=O)c6cccc(OC)c6)c5c4)cc32)cc1 returned Rev-erbA mod 40, NR1D1 mod conf 52 and RORg counter inactive.
Screening Cc1nc(C)c(-c2ccc(SCC(=O)Nc3ccccc3)nn2)s1 returned NR2E3 ag-1 inactive, NR2E3 ag-2 inactive, Rev-erbA mod inactive, PG9 binder inactive and Neddyl block inactive.
Cn1c(C(=O)Nc2ccc3c(c2)OCO3)cc2c(=O)n(C)c3ccccc3c21 was read as NR2E3 ag-1 inactive, NR2E3 ag-2 inactive, Rev-erbA mod inactive and PG9 binder inactive.
`O=C(Nc1ccccc1)c1ccc(N2CCN(c3ccccc3)CC2)c(S(=O)(=O)N2CCOCC2)c1` gave NR2E3 ag-1 inactive, NR2E3 ag-2 inactive, Rev-erbA mod 61, PG9 binder inactive, Neddyl block inactive and NR1D1 mod conf 29.
`CC(C)CN1C(=O)CSCC1(C)C(=O)NCc1ccccc1` (stereo not given) gave Rev-erbA mod inactive, PG9 binder inactive and Neddyl block inactive.
For Cc1nc2sc(C(=O)NCc3ccncc3)c(N)c2c(C)c1Cl the results were Rev-erbA mod inactive.
For CN1C(=O)c2cc(NC(=O)C3CC3)ccc2OC[C@H]2O[C@@H](CC(=O)NC3CCC3)CC[C@@H]21 the results were Rev-erbA mod inactive.
Screening CN(C)c1ccc(N=C/C=C2/N(C)c3ccccc3C2(C)C)cc1 returned NR2E3 ag-1 inactive, Rev-erbA mod 25, PG9 binder inactive, Neddyl block inactive and NR1D1 mod conf inactive.
COc1cc(C(=O)Nc2nc3ccc(S(C)(=O)=O)cc3s2)cc(OC)c1C was read as NR2E3 ag-1 inactive, NR2E3 ag-2 inactive, Rev-erbA mod 21.0, PG9 binder inactive, Neddyl block inactive and NR1D1 mod conf inactive.
For COc1ccc(CC(=O)Nc2cc(C)c3c(=O)oc4ccccc4c3n2)cc1 the results were NR2E3 ag-1 inactive, NR2E3 ag-2 inactive, Rev-erbA mod 41, PG9 binder inactive, Neddyl block inactive, NR1D1 mod conf 32 and RORg counter inactive.
For Cc1ccc(NS(=O)(=O)c2ccc3c(c2)NC(=O)CCS3)cc1F the results were NR2E3 ag-1 inactive, NR2E3 ag-2 inactive, Rev-erbA mod inactive, PG9 binder inactive and Neddyl block inactive.
Screening CCCCNC(=O)C1C(c2ccc(C(F)(F)F)cc2)=Nc2ccccc2N1C(=O)c1cccc(C(F)(F)F)c1 (stereo not given) returned Rev-erbA mod inactive, PG9 binder inactive and Neddyl block inactive.
For Cc1cccc2cc(C#N)c(NCCNC(=O)NC3CCCCC3)nc12 the results were NR2E3 ag-1 inactive, NR2E3 ag-2 inactive, Rev-erbA mod 62, PG9 binder inactive, Neddyl block inactive, NR1D1 mod conf 31 and RORg counter inactive.
Screening O=C(O)c1ccc(NC(=O)c2ccc3c(c2)C(=O)N(CC2CCCO2)C3=O)cc1 (stereo not given) returned NR2E3 ag-1 inactive, NR2E3 ag-2 inactive, Rev-erbA mod inactive, PG9 binder inactive and Neddyl block inactive.
Screening COC(=O)C1=C(C)N(Cc2ccc(C(F)(F)F)cc2)C(=NCc2ccc(OC)cc2)NC1c1ccccc1C(F)(F)F (stereo not given) returned Rev-erbA mod inactive and PG9 binder inactive.
Cn1c(=O)n(C)c2cc(S(=O)(=O)NCC(=O)O)ccc21 was read as NR2E3 ag-1 inactive, NR2E3 ag-2 inactive, Rev-erbA mod inactive, PG9 binder inactive and Neddyl block inactive.
CCOC(=O)c1c(C)nc2c(c1-c1ccc(OC)c(OC)c1)C(=O)c1ccccc1-2 was read as NR2E3 ag-1 inactive, NR2E3 ag-2 inactive, Rev-erbA mod 53, PG9 binder inactive, Neddyl block inactive and NR1D1 mod conf 47.
`COc1ccc(-c2cc(-c3cccs3)c(C#N)c(SCC(=O)NCc3ccccc3)n2)cc1` gave NR2E3 ag-1 inactive, NR2E3 ag-2 inactive, Rev-erbA mod 52, PG9 binder inactive, Neddyl block inactive and NR1D1 mod conf 26.
`CCc1ccc2n(-c3ccc(OC)cc3)c([S-])c(C(=O)Nc3cc(C)cc(C)c3)[n+]2c1` gave NR2E3 ag-1 inactive, NR2E3 ag-2 inactive, Rev-erbA mod 90, PG9 binder inactive, Neddyl block inactive, NR1D1 mod conf 113 and RORg counter inactive.
For CC(=O)CSc1nc2nccnc2[nH]1 the results were NR2E3 ag-1 inactive, Rev-erbA mod inactive, PG9 binder inactive and Neddyl block inactive.
Screening COc1ccccc1N=C1NC(=O)/C(=C/c2ccc(N(C)C)cc2)S1 returned NR2E3 ag-1 inactive, NR2E3 ag-2 inactive, Rev-erbA mod 25, PG9 binder inactive, Neddyl block inactive and NR1D1 mod conf inactive.
Screening COCCN1C(=O)/C(=C/c2ccc(N3CCCC3)cc2C)SC1=S returned NR2E3 ag-1 inactive, NR2E3 ag-2 inactive, Rev-erbA mod 25, PG9 binder inactive, Neddyl block inactive, NR1D1 mod conf 39 and RORg counter inactive.
For O=C(CCCCCNc1nc(=S)[nH]c2ccccc12)NCc1ccccc1Cl the results were NR2E3 ag-2 inactive, Rev-erbA mod 49, PG9 binder inactive and NR1D1 mod conf inactive.
